Results from PubChem BioAssay AID1665 (Sanford-Burnham Center for Chemical Genomics, 2009).
The whole screen tested about 190,000 compounds, of which about 590 (0.31%) were called active. This is one part of a sample in which actives are shown more often than they occur.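 The calls were made as follows: active = nuclear translocation activity above 50% at 5 µM, with a well cell count of 50 or more; inconclusive = wells under 50 cells across six images, flagged as toxic; inactive = the rest.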

Experiment: modulators of beta-catenin nuclear translocation, primary screen, imaging, HeLa cells, immunofluorescence, high-content (AID 1665);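 as to nuclear translocation activity: per-cell ratio of nuclear to cytoplasmic median beta-catenin stain intensity; plate controls were DMSO negative control for no effect and GSK-3 inhibitor IX positive control for full effect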
Conditions: at 5 µM; cell count: measured here: cell count, cytotoxicity flag; nuclear translocation activity: stronger effect = higher value
Outline: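 Test system: human HeLa cells, native beta-catenin. Compound dosing: 5 µM primary single dose, 0.1% DMSO, 0.02–20 µM confirmation series. Incubation: compound exposure 24 h at 37°C. Detection: beta-catenin immunostaining with DAPI counterstain, 20x imaging, 6 fields/well. Read-out basis: Nuclear/cytoplasmic beta-catenin signal ratio, % activation.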

| Compound | cell count [cells] | nuclear translocation activity |
| --- | --- | --- |
| COc1ccc(C(=O)NN(C)c2nc(-c3ccccc3)cc(C)c2S(C)(=O)=O)cc1 | 1220 | -2.1% (inactive) |
| Cc1cc(C)nc(SCc2cn3c(C)cc(C)nc3n2)n1 | 1340 | -0.4% (inactive) |
| Cc1ccc(C2CC(=O)NC(SCC(=O)OCc3ccccc3)=C2C#N)o1 (stereo not given) | 922 | 47.9% (inactive) |
| CSC1=NCCN1C(=O)Cc1cccc2ccccc12 | 1340 | 0.5% (inactive) |
| Cc1ccc(/C=N/NC(=O)CSc2ccccn2)o1 | 1300 | 0.7% (inactive) |
| Cc1ccccc1N1CCN(CCCOc2ccc3c(C)cc(=O)oc3c2)CC1 | 1030 | 1.9% (inactive) |
| CCOc1ccc(/C(O)=C2\C(=O)C(=O)N(c3ccc(OC)cc3)C2c2ccccc2[N+](=O)[O-])cc1 (stereo not given) | 1260 | -0.5% (inactive) |
| Cc1cc2c(cc1C)N(Cc1ccccc1)C1=NCCCN12 | 1210 | -0.7% (inactive) |
| O=C(NCc1ccco1)C1CCCN1S(=O)(=O)c1ccccc1C(F)(F)F (stereo not given) | 1300 | -0.6% (inactive) |
| O=C(N/N=C/c1cccc2cccnc12)[C@H]1C[C@@H]1c1ccccc1 | 1300 | 2.9% (inactive) |
| COc1ccc2nc(Nc3nc4ccc(NC(C)=O)cc4s3)sc2c1 | 875 | 2.8% (inactive) |
| C[C@@H](NC(=O)OC(C)(C)C)c1nnc(S(=O)(=O)Cc2ccccc2)o1 | 1360 | -0.8% (inactive) |
| COc1ccc(C(=O)CN2C(=O)NC(C)(c3ccc(C)cc3)C2=O)cc1OC (stereo not given) | 931 | -3.5% (inactive) |
| CCOc1cccc(C(=O)Nc2cccnc2)c1 | 1110 | -2.1% (inactive) |
| CCOc1cc(/C=C(\C#N)c2nc(-c3cccs3)c(NC(C)=O)s2)ccc1O | 77 | 68.9% (active) |
| Cc1noc(C)c1C(=O)OCC(=O)N1CCN(S(=O)(=O)c2ccc3ccccc3c2)CC1 | 1300 | 0.1% (inactive) |
| COc1ccc(C(CC(=O)N2CCN(c3ccccc3)CC2)c2c(O)cc(OC)cc2OC)cc1 (stereo not given) | 1050 | 0.9% (inactive) |
| C=CC1C(OC2OC(CO)C(O)C(O)C2O)OC=C(C(=O)OC)C1CC1CC(=O)CC(CC(=O)CCc2ccc(O)cc2)O1 (stereo not given) | 387 | 79.8% (active) |
| Cc1nnc2n1N=C(c1ccc3c(c1)NC(=O)CO3)CS2 | 1300 | -0.7% (inactive) |
| COc1ccc(CNC(=O)C2CC(c3ccc(C(F)(F)F)cc3)=NO2)cc1 (stereo not given) | 1110 | 2.2% (inactive) |
| Cc1ccc(C(=O)NNC(=O)c2cccs2)cc1 | 1120 | -0.6% (inactive) |
| CCS(=O)(=O)c1cc([N+](=O)[O-])c(Sc2ccccc2N)s1 | 1180 | -2.4% (inactive) |
| COc1c(N2CCN(C(=S)Nc3ccccc3F)C(C)C2)c(F)cc2c(=O)c(C(=O)O)cn(C3CC3)c12 (stereo not given) | 1380 | 0.4% (inactive) |
| CSc1ccc(NC(=O)/C=C/C(=O)O)cc1 | 1010 | 2.1% (inactive) |
| CN(NC(=O)c1ccccc1F)c1nc(C(F)(F)F)nc2ccccc12 | 103 | 155% (active) |
| CC[C@]1(O)CC2CN(CCc3c([nH]c4ccccc34)[C@@](C(=O)OC)(c3cc4c(cc3OC)N(C=O)[C@H]3[C@@](O)(C(=O)OC)[C@H](OC(C)=O)[C@]5(CC)C=CCN6CC[C@]43[C@@H]65)C2)C1 (stereo not given in full) | 617 | 62.5% (active) |
| Cc1cc(=O)[nH]c2nnnn12 | 1080 | -1.2% (inactive) |
| COc1ccc(C2=NOC(C(=O)NCc3ccco3)C2)cc1OC (stereo not given) | 701 | 166% (active) |

| Compound | cell count [cells] | nuclear translocation activity |
| --- | --- | --- |
| CCCNc1c(N)c(=O)c1=O | 1380 | -0.4% (inactive) |
| Cc1ccc(C)c2[nH]c(=O)c(CN(Cc3cccnc3)C(=S)NCc3ccco3)cc12 | 1320 | -1.9% (inactive) |
| O=C(NNC(=O)c1cc2c(s1)CCCC2)c1ccccc1 | 547 | -1.8% (inactive) |
| O=C(NNC(=S)NC1CC2CCC1C2)c1ccc(Cl)cc1 (stereo not given) | 1150 | -1.4% (inactive) |
| Cc1ccc(C(=O)NNC(=O)c2cc3cc4ccccc4nc3s2)cc1 | 719 | 80.3% (active) |
| O=C(NCCc1c[nH]c2ccc(Cl)cc12)c1ccc([N+](=O)[O-])cc1 | 1380 | 1.3% (inactive) |
| COc1ccc2c(CC(=O)OCC(=O)NC(N)=O)coc2c1 | 1100 | -0.9% (inactive) |
| Cc1ccc(S(=O)(=O)N2CCCC2CO)cc1 (stereo not given) | 831 | -0.4% (inactive) |
| O=C(NC(=O)N1CCSCC1)c1c(Cl)cccc1Cl | 1280 | 0.2% (inactive) |
| Cc1ccc(OCC(=O)N/N=C\c2ccco2)c(C)c1 | 1340 | -1.4% (inactive) |
| Cc1cc(C(=O)NCCc2ccc(Cl)cc2)n(-c2ccccc2)n1 | 1320 | -0.3% (inactive) |
| COc1ccc(C(=O)N/N=C2\CCS(=O)(=O)c3ccc(F)cc32)cc1OC | 1320 | 0.5% (inactive) |
| Cc1cccc(N=C2NC(=O)/C(=C/c3cn(C)c4ccccc34)S2)c1 | 1040 | 0.7% (inactive) |
| Nc1nnn(CC(=O)N/N=C/c2ccc(O)cc2)n1 | 1300 | -1.2% (inactive) |
| CC(C)c1c(O)nc(SCCOc2ccc(Cl)cc2)[nH]c1=O | 1310 | 0.9% (inactive) |
| CCOC(=O)C1CCN(c2c(Nc3cc(C)cc(C)c3)c(=O)c2=O)CC1 | 1340 | 0.9% (inactive) |
| O=C(c1c(Cl)cccc1Cl)N1CCN(c2cccc3[nH]ccc23)CC1 | 1260 | -1.5% (inactive) |
| COc1cc(/C=N\Nc2nc(-c3cccs3)c(NC(C)=O)s2)ccc1O | 1300 | 0.1% (inactive) |
| CN(NC(=O)c1ccccc1)c1nc2ccccc2nc1C(F)(F)F | 965 | 6.3% (inactive) |
| COC(=O)c1cc(NC(=O)c2ccco2)ccc1N1CCOCC1 | 1200 | -0.7% (inactive) |
| CCOC(=O)N/N=C1\CC(C)S(=O)(=O)c2ccc(Cl)cc21 (stereo not given) | 1360 | 0.2% (inactive) |
| CCOC(=O)c1cc(NC(=O)c2cccnc2)cc(C(=O)OCC)c1 | 1120 | 0.3% (inactive) |
| O=[N+]([O-])c1cccc2ncccc12 | 1340 | -0.4% (inactive) |
| Cc1cc(C)cc(OCC(=O)O/N=C(\N)Cc2ccc([N+](=O)[O-])cc2)c1 | 1030 | -2.4% (inactive) |
| Nc1nc(SC23CC4CC(CC(C4)C2)C3)ns1 | 1340 | 0.7% (inactive) |
| O=[N+]([O-])/C=C1\CCCCCN1 | 1320 | 0% (inactive) |
| CCOC(=O)CSC1=C(C#N)C(c2sccc2C)CC(=O)N1 (stereo not given) | 658 | 69% (active) |
